Screens: PubChem BioAssay, several laboratories
Only a selection was taken, and hits are over-represented in it overall.
WNV protease inh – inhibitors of WNV NS2B-NS3 protease, primary screen, biochemical, fluorogenic substrate. fluorogenic substrate Ex360/Em465; hits give low values. z-score (concentration not given with the values). actives 0.18% (n = 65,000). AID 577, 2007; in the data active means z-score below about -3
TNAP act DEA – human TNAP enzyme activators, primary screen, biochemical, luminescent, intermediate phosphate acceptor level. Alkaline phosphatase, tissue-nonspecific isozyme (Homo sapiens), P05186. purified TNAP, CDP-star luminescence, 100 mM DEA, 30 min; hits give high values; scale: 0 levamisole-inhibited, 1 vehicle-only enzyme. activation factor at 20 µM. 64,000 tested, under 10 active. AID 813, 2007;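 active means activation factor of at least 2 at 20 µM, relative to controls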
Target sequence (P05186 whole entry, looked up): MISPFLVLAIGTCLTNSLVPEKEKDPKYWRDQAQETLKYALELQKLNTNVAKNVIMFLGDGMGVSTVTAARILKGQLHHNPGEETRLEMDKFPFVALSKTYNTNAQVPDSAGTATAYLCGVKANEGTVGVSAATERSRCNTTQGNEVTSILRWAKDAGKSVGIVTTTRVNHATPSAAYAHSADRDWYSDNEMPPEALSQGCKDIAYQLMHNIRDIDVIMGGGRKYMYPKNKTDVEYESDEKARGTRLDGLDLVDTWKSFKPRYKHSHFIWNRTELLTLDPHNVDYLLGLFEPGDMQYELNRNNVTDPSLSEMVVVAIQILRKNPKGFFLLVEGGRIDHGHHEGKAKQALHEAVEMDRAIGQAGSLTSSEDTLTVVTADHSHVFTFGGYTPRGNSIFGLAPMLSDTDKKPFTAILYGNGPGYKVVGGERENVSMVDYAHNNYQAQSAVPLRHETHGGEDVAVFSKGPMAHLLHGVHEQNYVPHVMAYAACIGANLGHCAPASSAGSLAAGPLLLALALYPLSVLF
E coli WT exp – growth inhibitors of wild-type E. coli, primary screen, strain BW25113, expanded library, OD600; OD600 absorbance; growth inhibition, % at 100 µM; actives 0.15% (n = 98,000); AID 710, 2007;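 active means growth inhibition above about 50% at one test dose, limit read from the data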;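 further: growth measured after 20 h incubation at 37 °C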
BAP1 inh – inhibitors of BAP1 deubiquitinase, primary screen, biochemical, Ub-AMC fluorescence, kinetic; AID 436, 2006; calls only at 20 µM; Ubiquitin carboxyl-terminal hydrolase BAP1 (Homo sapiens), Q92560; recombinant BAP1, Ub-AMC hydrolysis fluorescence kinetic; hits give low values; actives 0.48% (n = 72,000);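 active means activity remaining at or below 50% of control, provided the compound also passes the data quality filters; inactive means the rest, including low values that fail the filters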;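 further: 100% = DMSO wells rate and 0% = substrate alone blank rate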
tolC growth inh – growth inhibitors of E. coli tolC mutant, primary screen, strain BW25113 ΔtolC::kan, 384-well; OD615; actives 2.2% (n = 65,000); growth inhibition, % at 10 µM (by protocol); AID 573, 2007;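 active means growth inhibition at or above a cutoff equal to the mean over every tested compound plus 3 SD, cut at about 60% in these data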;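 further: growth measured after 20 h incubation at 37 °C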
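Signal: optical density read at 615 nm; Assay system: E. coli ΔtolC::kan strain BW25113; Times: 20 h incubation with compound, 37 °C; Dosing: 10 µM final, single dose.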
Starred values were filed as active, the others as inactive; i = inactive; . = not tested or not shown.

SMILES	WNV protease inh	TNAP act DEA	E coli WT exp	BAP1 inh	tolC growth inh
O=C(N1CCN(c2ccccc2)CC1)C12CC3CC(CC(C3)C1)C2	-0.2	0.9	-2	i	11
CCc1cc2cc(C(=O)N3CCN(Cc4ccccc4)CC3)sc2s1	-1.4	0.9	-7	i	98*
N#Cc1cn(Cc2ccccc2)c2ccccc12	0.68	0.8	5	i	71*
CCOC(=O)COc1c(OC)cc(Cl)cc1C1NC(=O)NC(C)=C1C(C)=O (configuration not stated)	-0.36	0.9	5	i	-8
Cc1oc(CC(C)C)c(CN)c1C(=O)O	.	.	12	.	.
Fc1ccc(CSc2nnc(-c3cnccn3)n2Cc2ccco2)cc1	0.4	0.9	1	i	21
Cc1ccc(S(=O)(=O)N2CCN(Cc3ccccc3C(F)(F)F)CC2)cc1	1.4	0.9	33	i	50
Cc1ccc(S(=O)(=O)Nc2cccc(-c3cn4ccsc4n3)c2)cc1	0.54	0.9	-2	i	83*
O=C(CSc1nc2sc3c(c2c(=O)[nH]1)CCCC3)N1CCCC1	.	.	.	i	.
CCOC(=O)c1ccc(NC(=O)CCc2nc(-c3ccccc3)no2)cc1	-0.45	0.9	2	i	53
Cc1cc(Cl)cc(C)c1OCCCCn1ccnc1	-0.29	1	24	i	92*
Cc1cc(=O)oc(C)c1C(=O)OCC(=O)c1ccc(Cl)cc1	.	.	3	.	.
COc1ccc(OC(C)C(=O)Nc2ccc(Br)cc2)cc1 (configuration not stated)	.	.	.	i	.
CCc1cc(/C(Cc2ccc3ccccc3n2)=N\O)c(O)cc1O	-1.9	.	17	i	97*
Clc1cc(Cl)c(OCc2nc(-c3ccccn3)no2)cc1Cl	0.42	0.9	-13	i	-3
N#Cc1ccc(NC(=O)Nc2ccc(Cl)cc2)cc1	-0.73	1	48	i	90*
CCOC(=O)CCS(=O)(=O)c1ccc(-c2ccc(S(=O)(=O)CCC(=O)OCC)cc2)cc1	.	.	2	.	.
O=c1ccsn1Cc1ccccc1	-0.57	0.9	100*	i	100*
Cn1c(=O)n(CCc2ccccc2)c(=O)c2c1nc1n2CCCN1CCc1ccccc1	-0.24	1	-26	i	76*
CCOC(=O)c1ccc(NC(=O)CCc2nc(-c3ccccc3Cl)no2)cc1	0.61	0.9	5	i	99*
O=[N+]([O-])c1ccc(O)c(C=Nc2cc3c(cc2Br)OCCO3)c1	.	.	.	i	.
CC(=O)CC1(O)C(=O)N(Cc2ccccc2)c2ccccc21 (configuration not stated)	.	.	6	.	.
CCOC(=O)c1cc2oc(C)cc2n1CC(=O)OC1CCCCC1	-0.85	1	6	i	74*
Cn1ncc(C#N)c1/N=C/N(Cc1ccccc1)Cc1ccccc1	0.47	0.9	-4	i	99*
CCCCn1c(N2CCC(Cc3ccccc3)CC2)nc2c1c(=O)[nH]c(=O)n2C	0.67	0.9	-14	i	100*
SMILES	WNV protease inh	TNAP act DEA	E coli WT exp	BAP1 inh	tolC growth inh
COCCN(CC(=O)NC1CCCCC1)C(=O)CSc1nc2ccccc2o1	0.44	0.9	3	i	4
Cc1cc(C)nc(-n2nc(C)cc2Nc2ccccc2)n1	0.56	0.9	2	i	76*
Cc1ccc(Cl)cc1NC(=O)c1ocnc1C	-3.4*	0.9	-1	i	-8
CCCCC(CC)CNC(=O)c1[nH]c(C)c(C(C)=O)c1C (configuration not stated)	0.6	0.9	5	i	62*
Cc1cccc(C(C)(C)C)c1OCCn1ccnc1	1.6	0.9	14	i	92*
CCn1c(C(=O)NCCCc2ccccc2)cc2sccc21	-0.39	0.9	.	i	81*
COc1ccc(Cn2nnnc2C(C(C)C)N2CCc3ccccc32)cc1 (configuration not stated)	1.6	0.9	-4	i	73*
Cc1cc2c3c(c1)C1(C(=O)N3C(C)(C)CC2C)C(C#N)=C(N)Oc2cc(O)ccc21 (configuration not stated)	-0.32	0.9	0	i	68*
CCCCOc1ccc(-c2c(C#N)c(N)nc(SCC(N)=O)c2C#N)cc1	-0.49	0.9	1	.	70*
CCCCn1c(NC(=O)c2ccccc2Cl)c(C#N)c2nc3ccccc3nc21	-0.15	1	-6	.	99*
Cc1cc(C)cc(-n2ccnc2SCC(=O)Nc2ccc3c(c2)OCCO3)c1	-0.3	0.9	-12	i	77*
CCCOc1nc2c(c(=O)n(C)c(=O)n2C)n1Cc1cccc2ccccc12	-0.89	0.9	-6	.	65*
CCCCCOc1ccc(CSC(=N)N)cc1[N+](=O)[O-]	.	.	100*	.	.
CC(=O)c1c(C)n([O-])c2ccc(C)cc2[n+]1=O	0.55	1	53*	i	72*
Nc1ccc(C=Cc2nc3ccccc3[nH]2)cc1	.	.	.	i	.
Oc1c(C(c2ccco2)N2CCN(C(c3ccccc3)c3ccccc3)CC2)sc2ncnn12 (configuration not stated)	-0.18	1	-4	i	64*
Cc1ccc(-c2csc3[nH]c(=S)n(-c4ccccc4)c(=O)c23)cc1C	.	.	.	i	.
Cc1ccc(N2C(=O)C(Cl)=C(Nc3ccc(C)c(C)c3)C2=O)c(C)c1	.	.	.	i	.
C/C(CC1(O)C(=O)N(Cc2ccccc2)c2ccccc21)=N\O (configuration not stated)	-6.4*	0.9	1	i	2
COCc1[nH]nc2c1C(c1ccc(OC)c(OC)c1)C(C#N)=C(N)O2 (configuration not stated)	-0.79	0.9	9	i	-21
COc1ccccc1N1CCN(Cc2nc(N)nc(Nc3ccc(C)c(Cl)c3)n2)CC1	0.15	0.9	3	i	69*
COCc1cc(C)nc2sc3c(=O)oc(C)nc3c12	0.0051	0.9	4	i	66*
CCOC(=O)N1CCN(CC(=O)Nc2c(C(=O)OC)[nH]c3cc(C)ccc23)CC1	.	.	7	.	.
COc1ccc(Cn2c(=O)oc3ccc(C)cc32)cc1OC	-0.89	0.9	7	i	16
COC(=O)c1cn(NC(=O)c2cnccn2)c(=O)c2ccccc12	-0.66	0.9	1	.	99*
SMILES	WNV protease inh	TNAP act DEA	E coli WT exp	BAP1 inh	tolC growth inh
CCOC(=O)N1CCN(c2ccccc2O)CC1	.	.	4	.	.
CC(C)Cc1cc(C(=O)Nc2sc3c(c2C#N)CCC3)no1	.	.	-4	.	.
CCCOc1ccc(-c2csc(NC(=O)c3ccc(S(=O)(=O)N4CCc5ccccc54)cc3)n2)cc1	.	.	.	i	.
COc1ccc(C2/C(=C(\O)c3ccc(Cl)cc3)C(=O)C(=O)N2c2cccnc2)c(OC)c1 (configuration not stated)	.	.	.	i	.
c1ccc(CC2CCN(Cc3nc(-c4ccccc4)no3)CC2)cc1	0.01	0.9	2	.	70*
O=C(Nc1ccc2nc(-c3cccs3)[nH]c2c1)c1ccco1	-0.71	0.9	-2	i	90*
